Screening results as filed in PubChem BioAssay.
Shown are actives, neighbours in structure and some others; about 1.2% of the full set was active somewhere.
Dynein cargo inh = inhibitors of GR-EGFP nuclear translocation, primary screen, dynein cargo transport inhibitor project, imaging, high-content, 3617.4 mouse cells | 220,000 compounds, 0.47% hits | z-score, hits read low | test concentration mostly 20 µM; stimulated with dexamethasone, 1 µM; stronger effect = lower value;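 active = plate z-score of nuclear minus cytoplasmic receptor signal below a set negative limit, without overly bright fluorescence or cell loss, cut at about -3.5 in these data, passing the limit was not always enough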;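 also: z-score of nuclear minus cytoplasmic ring GR-EGFP intensity difference per well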
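medium = tetracycline-free induction medium containing charcoal-stripped FBS | also added = 1.0 µM final dexamethasone stimulus | schedule = 48 h induction, 1 h compound, 30 min dex at 37 °C | technique = fixed, Hoechst-stained cells imaged at 10x for EGFP | measure = GR-EGFP nuclear translocation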
Autophagy mod = autophagy modulators in MEF cells, primary screen, imaging, high-content, MEF GFP-LC3. MEF GFP-LC3 puncta imaging; test concentration mostly 10 µM. calls only at 10 µM (by protocol). 190,000 compounds, 0.98% hits. AID 463193, 2010;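 active = percentage of spot-positive cells more than 3 SD above its plate mean, without a fluorescence outlier flag or 80% toxicity; inconclusive = no clear call, values can overlap the other calls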;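 also: spot-positive cell cutoff set from DMSO-treated cells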
PERK inh = block of dimerizer-induced PERK translation repression, primary screen, PERK inhibitor project, CHO PERK-DD cells, SEAP luminescence, HTS; Eukaryotic translation initiation factor 2-alpha kinase 3 (Homo sapiens), Q9NZJ5; CHO PERK-DD fusion, SEAP luminescence translation reporter; inhibition, % at 5.6 µM; 220,000 compounds, 0.17% hits; AID 1416, 2008;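 active = inhibition above the mean inhibition of all tested compounds plus 3 SD, set separately per screening campaign, cut at about 2.9% in these data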;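 also: PERK kinase domain activated by AP20187 dimerizer at 100 nM; 0% = DMSO with dimerizer and 100% = rapamycin at 8.4 µM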
Target sequence (Q9NZJ5 whole entry, looked up, the tested form may be a part): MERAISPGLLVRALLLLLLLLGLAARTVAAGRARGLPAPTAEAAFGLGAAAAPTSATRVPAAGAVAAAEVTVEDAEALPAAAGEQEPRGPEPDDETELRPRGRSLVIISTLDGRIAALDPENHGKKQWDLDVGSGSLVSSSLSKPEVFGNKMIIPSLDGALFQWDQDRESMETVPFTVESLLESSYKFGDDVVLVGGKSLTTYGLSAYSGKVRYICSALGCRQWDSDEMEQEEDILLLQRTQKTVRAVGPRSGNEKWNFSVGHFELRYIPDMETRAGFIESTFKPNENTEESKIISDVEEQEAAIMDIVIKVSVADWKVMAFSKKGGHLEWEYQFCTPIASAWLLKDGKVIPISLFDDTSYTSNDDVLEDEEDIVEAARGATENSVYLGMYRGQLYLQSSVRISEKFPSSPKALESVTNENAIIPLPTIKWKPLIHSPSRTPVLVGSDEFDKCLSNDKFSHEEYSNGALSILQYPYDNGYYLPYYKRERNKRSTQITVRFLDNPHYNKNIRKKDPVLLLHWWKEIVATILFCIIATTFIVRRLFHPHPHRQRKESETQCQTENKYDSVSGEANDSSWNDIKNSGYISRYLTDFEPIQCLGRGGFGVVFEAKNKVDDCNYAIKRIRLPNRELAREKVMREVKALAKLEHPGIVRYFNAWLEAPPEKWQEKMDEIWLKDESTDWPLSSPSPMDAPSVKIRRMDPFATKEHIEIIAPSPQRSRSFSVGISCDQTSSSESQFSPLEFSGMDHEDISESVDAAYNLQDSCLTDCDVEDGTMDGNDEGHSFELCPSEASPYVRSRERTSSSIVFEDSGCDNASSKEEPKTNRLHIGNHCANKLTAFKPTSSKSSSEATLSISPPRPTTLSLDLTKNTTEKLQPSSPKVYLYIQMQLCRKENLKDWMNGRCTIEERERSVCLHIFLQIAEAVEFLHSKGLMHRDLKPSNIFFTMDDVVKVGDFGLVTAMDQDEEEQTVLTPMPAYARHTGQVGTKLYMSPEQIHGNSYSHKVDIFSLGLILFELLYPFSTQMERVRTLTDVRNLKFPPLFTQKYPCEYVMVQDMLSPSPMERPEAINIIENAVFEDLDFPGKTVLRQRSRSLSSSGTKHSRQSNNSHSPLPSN
TbHK1 inh = Trypanosoma brucei hexokinase 1 inhibitors, primary screen, biochemical, G6PDH-coupled NADH absorbance, MLSCN library; hexokinase 1 [Trypanosoma brucei]; recombinant TbHK1, G6PDH-coupled NADH A340; inhibition, % at 10 µM; 220,000 compounds, 0.11% hits; AID 1430, 2008;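 active = inhibition of 50% or more in the single-dose primary screen; inactive = inhibition below 50%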
HSV replic up = enhancers of HSV replication in host cells, fold increase, host cell viability | HSV replication augmentation in cells | maximum fold increase | 220,000 compounds, 0.005% hits | AID 1956, 2009; in the data active = maximum fold increase above about 1.5; inconclusive = no clear call, values can overlap the other calls; tested in PC3 cells
HKDC1 inhibitor = HKDC1 hexokinase inhibitors, primary screen, biochemical, fluorescence, uHTS; recombinant HKDC1, G6PDH/diaphorase resazurin coupled fluorescence; inhibition, % at 20 µM; 340,000 compounds, 0.16% hits;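 active = inhibition above about 35% when tested at 20 µM, limit read from the data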;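 also: plate controls were DMSO wells with enzyme for no effect and DMSO wells lacking enzyme for full effect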
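Material – in-house recombinant HK5 (HKDC1) enzyme · Quantity – HKDC1 at 5 µg/mL · Buffer or medium – pH 8.0 Tris buffer with 10 mM MgCl2 · Reagent – glucose with 1 mM ATP · Dosing – single 20 µM dose · Times – reaction time 90 min, room temperature, protected from light · Technique – resorufin fluorescence at 613 nm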
* marks the source's active call; other numbers are inactive results; ! = not confirmed by another sample.

`CC(C(=O)Nc1ccccc1F)N1CCN(S(=O)(=O)c2ccc(C(F)(F)F)cc2)CC1` (configuration not stated) gave HKDC1 inhibitor 0.0.
`CC1=CC(=O)c2ccccc2C1=O` gave Dynein cargo inh -1.92, Autophagy mod inactive, PERK inh -1.4, TbHK1 inh 2.4, HSV replic up inconclusive and HKDC1 inhibitor 0.2.
Cc1ccc(N)c(C(O)(C(F)(F)F)C(F)(F)F)c1 was read as Dynein cargo inh -1.03, Autophagy mod active, PERK inh 2.4, TbHK1 inh -0.4, HSV replic up inactive and HKDC1 inhibitor -0.2.
`COCCOC(=O)C(CC(=O)O)NCc1ccco1` (configuration not stated) gave Dynein cargo inh 1.11, PERK inh 4.0*, TbHK1 inh -3.7, HSV replic up inactive and HKDC1 inhibitor -1.3.
`C=CCNc1ncnc2c1ncn2C1OC(CO)C(O)C1O` (configuration not stated) gave Dynein cargo inh -0.385, Autophagy mod inactive, PERK inh 3.0*, TbHK1 inh 2.4, HSV replic up inactive and HKDC1 inhibitor 7.2.
`Cc1cccc(-n2c(=O)c3c4c(sc3n3c(=S)[nH]nc23)CCC4)c1` gave Dynein cargo inh 0.946, Autophagy mod active, PERK inh -0.3, TbHK1 inh 1.0, HSV replic up inactive and HKDC1 inhibitor 5.6.
Screening C[C@]12CC[C@@H]3c4ccc(OC(=O)c5ccccc5)cc4CC[C@H]3[C@@H]1CC[C@@H]2O returned Dynein cargo inh 0.405, Autophagy mod active, PERK inh 0.5, TbHK1 inh -2.5, HSV replic up inactive and HKDC1 inhibitor 5.2.
COc1ccc(/C=N/NC(=O)CSc2n[nH]c(=O)[nH]c2=O)cc1 was read as Dynein cargo inh 0.0456, Autophagy mod inactive, PERK inh 0.0, TbHK1 inh -1.2, HSV replic up inactive and HKDC1 inhibitor 13.9.
`Cc1[nH]c2ccccc2c1/C=C/c1nc2ccccc2c(=O)n1-c1ccc([N+](=O)[O-])cc1` gave Dynein cargo inh -0.193, Autophagy mod active, PERK inh 1.1, TbHK1 inh -7.5, HSV replic up inactive and HKDC1 inhibitor -9.7.
O=Cc1c(N2CCN(c3ccccc3)CC2)nc2ccccn2c1=O was read as Dynein cargo inh -0.268, Autophagy mod active, PERK inh 0.1, TbHK1 inh -12.7, HSV replic up inactive and HKDC1 inhibitor -9.3.
Cn1nccc1C(=O)c1ccc(Cl)cc1 was read as Dynein cargo inh -0.281, Autophagy mod inactive, PERK inh 3.1*, TbHK1 inh 9.6, HSV replic up inactive and HKDC1 inhibitor -9.7.
For CCOC(=O)c1[nH]c(C)c(C(=O)OCC)c1C the results were Dynein cargo inh 4.49, Autophagy mod inactive, PERK inh 0.8, TbHK1 inh -6.3, HSV replic up inactive and HKDC1 inhibitor -5.5.
Screening Brc1ccc(/C=N/Nc2nncc(-c3ccccc3)n2)o1 returned Dynein cargo inh 1.68, Autophagy mod inactive, PERK inh 0.4, TbHK1 inh -23.8 and HSV replic up inactive.
`COc1cccc(/C=N/NC(=O)C(=O)N2CCCC2)c1OC` gave Dynein cargo inh 2.09, Autophagy mod inactive, PERK inh 3.1*, TbHK1 inh -6.8 and HKDC1 inhibitor -1.7.
`C=CC[C@]12CCc3ccccc3C1N(c1ccc(C(=O)OCC)cc1)C2=O` (some centres not stated) gave HKDC1 inhibitor -0.3.
For Cn1ccnc1CN1CCCCC1C(=O)Nc1ccc(Oc2cccnc2)cc1 (configuration not stated) the results were HKDC1 inhibitor -4.7.
Screening Cc1ccccc1C(=O)c1cccn1CC(=O)NCCN1CCN(c2cccc(C)c2C)CC1 returned Dynein cargo inh 3.48, Autophagy mod active, PERK inh -1.6, TbHK1 inh -6.6, HSV replic up inactive and HKDC1 inhibitor -0.6.
CCCCCCNC(=O)C(C#N)c1nc2ccccc2nc1N1CCCC1 (configuration not stated) was read as Dynein cargo inh 0.9, Autophagy mod active, PERK inh -1.3, TbHK1 inh 14.5, HSV replic up inactive and HKDC1 inhibitor 1.2.
For CC(=O)c1ccc(NC(=O)CCSCCC(=O)Nc2ccc(C(C)=O)cc2)cc1 the results were Dynein cargo inh -0.54, Autophagy mod inactive, PERK inh 2.4, TbHK1 inh -1.8, HSV replic up inactive and HKDC1 inhibitor -0.4.
Screening O=C(c1ccc2c(c1)OCO2)C1CCCN(Cc2ccc(OC(F)F)cc2)C1 (configuration not stated) returned HKDC1 inhibitor -2.4.
CCOC(=O)c1sc(NC(=O)c2noc3c2CCCC3)c(C(=O)OCC)c1C was read as Dynein cargo inh -1.32, PERK inh 0.7 and TbHK1 inh -4.3.
COc1cc(/C=C(\CCC(=O)O)c2nc3ccccc3s2)ccc1OCC(=O)Nc1c(Cl)cccc1Cl was read as HKDC1 inhibitor 16.1.
`O=C(O)c1ccccc1-c1ccc(/C=c2\sc3nc4cc(Br)cnc4n3c2=O)o1` gave Dynein cargo inh -0.103, Autophagy mod inactive, PERK inh 0.7, TbHK1 inh 10.2 and HKDC1 inhibitor 67.8*.
For COC(=O)C1=CN(Cc2cccs2)C=C(C(=O)OC)C1c1cccc(O)c1 the results were Dynein cargo inh -0.575, Autophagy mod inactive, PERK inh -0.2, TbHK1 inh -8.9, HSV replic up inactive and HKDC1 inhibitor 1.3.
Screening Cc1ccc(NC(=O)CN2C(=O)N/C(=C/c3ccc(C)s3)C2=O)cc1 returned Dynein cargo inh -1.17, Autophagy mod active, PERK inh 0.9, TbHK1 inh -13.6, HSV replic up inactive and HKDC1 inhibitor -23.6.
Screening COc1ccccc1NCC(=O)NNC(C)C(=O)Nc1cccc(Cl)c1 (configuration not stated) returned Dynein cargo inh -0.985, Autophagy mod active, PERK inh 0.7, TbHK1 inh 12.6, HSV replic up inactive and HKDC1 inhibitor -2.2.
Cc1cc(NC(=O)c2ccc(S(=O)(=O)N3CCOCC3)cc2)nc2c1c(=O)oc1ccccc12 was read as Dynein cargo inh 0.0493, Autophagy mod inactive, PERK inh 0.2 and TbHK1 inh -17.1.
